Laboratory results published in ChEMBL document CHEMBL1250448, “Inhibitor hijacking of Akt activation” (Nat Chem Biol, 2009).

Key:
[1] = target: Calcium/calmodulin-dependent protein kinase type II subunit alpha (Homo sapiens) (UniProt Q9UQM7); assay: Inhibition of CAMK2A at 1 uM in presence of 10 uM ATP by Select Screen kinase assay relative to untreated control
Outline: (§1)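 Single-point screen at 1 μM against a panel of 220 purified kinases, run by Invitrogen staff as a SelectScreen profiling service. Read-out is percent inhibition of kinase activity.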

[2] = target: Dual specificity tyrosine-phosphorylation-regulated kinase 1A (Homo sapiens) (UniProt Q13627); assay: Inhibition of DYRK1A at 1 uM in presence of 10 uM ATP by Select Screen kinase assay relative to untreated control; outline: as §1
[3] = target: T1, Ephrin type-A receptor 1 (Homo sapiens) (UniProt P21709); assay: Inhibition of EPHA1 at 1 uM in presence of 10 uM ATP by Select Screen kinase assay relative to untreated control; outline: as §1
T1 sequence (whole entry): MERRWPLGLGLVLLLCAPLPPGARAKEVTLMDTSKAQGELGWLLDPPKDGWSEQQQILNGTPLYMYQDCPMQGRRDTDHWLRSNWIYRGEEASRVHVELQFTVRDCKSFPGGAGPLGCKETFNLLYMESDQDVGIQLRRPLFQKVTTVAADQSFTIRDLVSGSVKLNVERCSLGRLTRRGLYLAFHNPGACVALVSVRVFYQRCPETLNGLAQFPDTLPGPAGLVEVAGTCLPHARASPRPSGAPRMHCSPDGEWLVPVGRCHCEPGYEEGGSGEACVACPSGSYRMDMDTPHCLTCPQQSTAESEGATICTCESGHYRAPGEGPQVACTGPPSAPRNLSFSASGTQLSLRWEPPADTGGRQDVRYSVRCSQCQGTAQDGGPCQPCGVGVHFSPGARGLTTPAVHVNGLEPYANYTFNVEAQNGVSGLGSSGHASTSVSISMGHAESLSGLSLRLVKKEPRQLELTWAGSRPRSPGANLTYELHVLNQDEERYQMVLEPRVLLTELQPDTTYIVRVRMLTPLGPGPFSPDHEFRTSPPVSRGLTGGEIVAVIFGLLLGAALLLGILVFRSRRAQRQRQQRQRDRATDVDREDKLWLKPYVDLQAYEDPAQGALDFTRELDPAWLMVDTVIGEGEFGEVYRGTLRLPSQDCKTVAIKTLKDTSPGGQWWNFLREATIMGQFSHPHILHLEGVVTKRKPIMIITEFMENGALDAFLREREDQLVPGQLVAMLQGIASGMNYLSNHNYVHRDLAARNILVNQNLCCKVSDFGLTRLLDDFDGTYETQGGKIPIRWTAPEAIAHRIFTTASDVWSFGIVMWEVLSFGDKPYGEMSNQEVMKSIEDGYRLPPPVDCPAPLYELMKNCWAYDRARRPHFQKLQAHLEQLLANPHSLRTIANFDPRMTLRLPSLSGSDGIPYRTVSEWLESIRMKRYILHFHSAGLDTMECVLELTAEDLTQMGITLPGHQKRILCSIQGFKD

[4] = target: T2, Serine/threonine-protein kinase Nek1 (Homo sapiens) (UniProt Q96PY6); assay: Inhibition of NEK1 at 1 uM in presence of 10 uM ATP by Select Screen kinase assay relative to untreated control
T2 sequence (whole entry): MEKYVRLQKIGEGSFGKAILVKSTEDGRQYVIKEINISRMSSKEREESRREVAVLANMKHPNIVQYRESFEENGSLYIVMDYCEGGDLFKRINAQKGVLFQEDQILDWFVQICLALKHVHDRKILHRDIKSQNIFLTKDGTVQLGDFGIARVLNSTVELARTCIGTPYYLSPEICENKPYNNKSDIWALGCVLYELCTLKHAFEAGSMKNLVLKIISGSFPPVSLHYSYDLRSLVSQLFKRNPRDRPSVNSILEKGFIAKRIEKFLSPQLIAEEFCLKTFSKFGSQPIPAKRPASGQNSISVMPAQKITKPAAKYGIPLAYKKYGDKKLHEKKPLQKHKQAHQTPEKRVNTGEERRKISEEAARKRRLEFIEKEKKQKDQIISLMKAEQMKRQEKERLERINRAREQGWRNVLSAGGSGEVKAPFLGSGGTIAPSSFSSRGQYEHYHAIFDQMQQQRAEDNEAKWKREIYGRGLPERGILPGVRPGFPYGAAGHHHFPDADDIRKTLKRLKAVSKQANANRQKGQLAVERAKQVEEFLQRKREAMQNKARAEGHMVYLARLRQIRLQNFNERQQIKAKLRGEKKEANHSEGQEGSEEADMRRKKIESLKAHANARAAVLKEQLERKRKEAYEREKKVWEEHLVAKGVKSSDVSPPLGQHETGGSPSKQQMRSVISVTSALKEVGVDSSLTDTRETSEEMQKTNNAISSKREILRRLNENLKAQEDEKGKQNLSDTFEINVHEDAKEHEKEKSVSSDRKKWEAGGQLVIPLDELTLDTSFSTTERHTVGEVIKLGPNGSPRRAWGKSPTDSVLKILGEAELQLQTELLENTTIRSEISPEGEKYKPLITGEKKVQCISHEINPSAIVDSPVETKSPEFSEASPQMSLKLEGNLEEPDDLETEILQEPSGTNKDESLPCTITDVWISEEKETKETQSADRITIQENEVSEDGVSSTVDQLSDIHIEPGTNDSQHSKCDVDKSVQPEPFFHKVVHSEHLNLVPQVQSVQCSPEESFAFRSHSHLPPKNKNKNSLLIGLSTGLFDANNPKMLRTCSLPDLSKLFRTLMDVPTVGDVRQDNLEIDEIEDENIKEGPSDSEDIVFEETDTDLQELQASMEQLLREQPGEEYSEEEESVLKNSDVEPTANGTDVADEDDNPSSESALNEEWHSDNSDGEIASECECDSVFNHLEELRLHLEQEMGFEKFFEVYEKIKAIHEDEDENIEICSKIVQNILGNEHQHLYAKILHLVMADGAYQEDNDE
Outline: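 Single-concentration profiling at 1 μM against a panel of 220 purified kinases, run as an outsourced SelectScreen kinase profiling service. Activity is expressed as percent inhibition.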

[5] = target: cGMP-dependent protein kinase 1 (Homo sapiens) (UniProt Q13976); assay: Inhibition of PRKG1 at 1 uM in presence of 10 uM ATP by Select Screen kinase assay relative to untreated control
[6] = target: Calcium/calmodulin-dependent protein kinase type 1D (Homo sapiens) (UniProt Q8IU85); assay: Inhibition of CAMK1D at 1 uM in presence of 10 uM ATP by Select Screen kinase assay relative to untreated control; outline: as §1
[7] = target: Dual specificity protein kinase CLK1 (Homo sapiens) (UniProt P49759); assay: Inhibition of CLK1 at 1 uM in presence of 100 uM ATP by Select Screen kinase assay relative to untreated control
Outline: (§2)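 Part of a 220-kinase panel of purified kinases, each tested with compound at 1 μM. Percent inhibition was measured in the Invitrogen SelectScreen profiling assay.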

[8] = target: Casein kinase II subunit alpha' (Homo sapiens) (UniProt P19784); assay: Inhibition of CSNK2A2 at 1 uM in presence of 10 uM ATP by Select Screen kinase assay relative to untreated control; outline: as §2
Chain of Casein kinase II subunit alpha' (Homo sapiens) (P19784 whole entry, looked up): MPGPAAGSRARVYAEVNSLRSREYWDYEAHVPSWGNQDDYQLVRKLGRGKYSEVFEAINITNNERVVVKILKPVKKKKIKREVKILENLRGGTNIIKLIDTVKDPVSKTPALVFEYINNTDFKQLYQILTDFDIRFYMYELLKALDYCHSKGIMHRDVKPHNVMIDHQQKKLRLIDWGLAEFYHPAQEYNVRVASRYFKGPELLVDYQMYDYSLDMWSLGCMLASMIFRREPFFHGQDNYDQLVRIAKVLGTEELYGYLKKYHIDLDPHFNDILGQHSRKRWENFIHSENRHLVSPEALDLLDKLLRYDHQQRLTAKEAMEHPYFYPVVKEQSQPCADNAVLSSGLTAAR

Chain of Calcium/calmodulin-dependent protein kinase type II subunit alpha (Homo sapiens) (Q9UQM7 whole entry): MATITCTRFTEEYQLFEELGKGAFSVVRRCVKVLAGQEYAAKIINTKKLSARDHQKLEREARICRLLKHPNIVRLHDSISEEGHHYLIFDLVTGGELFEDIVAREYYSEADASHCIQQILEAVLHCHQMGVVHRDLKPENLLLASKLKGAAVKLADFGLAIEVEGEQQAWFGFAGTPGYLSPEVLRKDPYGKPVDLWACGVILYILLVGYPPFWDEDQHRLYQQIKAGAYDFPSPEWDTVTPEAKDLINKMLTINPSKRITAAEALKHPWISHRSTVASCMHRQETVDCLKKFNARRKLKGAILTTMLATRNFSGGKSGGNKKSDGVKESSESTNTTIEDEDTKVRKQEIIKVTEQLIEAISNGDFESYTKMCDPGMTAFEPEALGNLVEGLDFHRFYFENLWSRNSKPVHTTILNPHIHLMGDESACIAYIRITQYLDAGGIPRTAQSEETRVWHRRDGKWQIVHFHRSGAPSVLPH
Chain of Calcium/calmodulin-dependent protein kinase type 1D (Homo sapiens) (Q8IU85 whole entry, looked up): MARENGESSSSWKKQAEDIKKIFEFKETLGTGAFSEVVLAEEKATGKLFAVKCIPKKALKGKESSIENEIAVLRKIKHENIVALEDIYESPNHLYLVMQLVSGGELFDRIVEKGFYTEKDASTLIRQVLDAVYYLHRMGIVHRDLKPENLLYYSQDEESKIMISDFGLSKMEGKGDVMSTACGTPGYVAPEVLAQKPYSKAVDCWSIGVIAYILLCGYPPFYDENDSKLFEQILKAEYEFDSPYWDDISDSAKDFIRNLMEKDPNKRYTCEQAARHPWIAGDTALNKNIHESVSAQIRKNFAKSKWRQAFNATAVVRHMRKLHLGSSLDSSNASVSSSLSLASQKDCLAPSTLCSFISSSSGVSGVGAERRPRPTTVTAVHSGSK
Chain of cGMP-dependent protein kinase 1 (Homo sapiens) (Q13976 whole entry): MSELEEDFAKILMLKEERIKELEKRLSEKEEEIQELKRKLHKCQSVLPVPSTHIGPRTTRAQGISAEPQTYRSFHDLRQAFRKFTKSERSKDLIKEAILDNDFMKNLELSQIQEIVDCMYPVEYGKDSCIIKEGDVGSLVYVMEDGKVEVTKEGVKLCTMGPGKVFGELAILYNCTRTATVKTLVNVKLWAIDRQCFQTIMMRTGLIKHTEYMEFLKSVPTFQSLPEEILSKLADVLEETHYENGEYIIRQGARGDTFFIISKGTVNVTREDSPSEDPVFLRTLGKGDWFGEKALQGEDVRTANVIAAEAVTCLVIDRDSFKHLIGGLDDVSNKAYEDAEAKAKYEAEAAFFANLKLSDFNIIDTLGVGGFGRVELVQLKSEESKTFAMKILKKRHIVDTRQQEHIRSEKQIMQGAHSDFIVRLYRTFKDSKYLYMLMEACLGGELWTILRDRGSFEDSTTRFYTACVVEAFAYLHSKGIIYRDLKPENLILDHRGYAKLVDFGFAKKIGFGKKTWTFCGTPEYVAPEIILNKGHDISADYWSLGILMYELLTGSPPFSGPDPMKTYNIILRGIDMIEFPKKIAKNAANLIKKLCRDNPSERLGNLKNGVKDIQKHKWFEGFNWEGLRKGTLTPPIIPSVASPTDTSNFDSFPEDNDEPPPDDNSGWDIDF
Chain of Dual specificity protein kinase CLK1 (Homo sapiens) (P49759 whole entry, looked up): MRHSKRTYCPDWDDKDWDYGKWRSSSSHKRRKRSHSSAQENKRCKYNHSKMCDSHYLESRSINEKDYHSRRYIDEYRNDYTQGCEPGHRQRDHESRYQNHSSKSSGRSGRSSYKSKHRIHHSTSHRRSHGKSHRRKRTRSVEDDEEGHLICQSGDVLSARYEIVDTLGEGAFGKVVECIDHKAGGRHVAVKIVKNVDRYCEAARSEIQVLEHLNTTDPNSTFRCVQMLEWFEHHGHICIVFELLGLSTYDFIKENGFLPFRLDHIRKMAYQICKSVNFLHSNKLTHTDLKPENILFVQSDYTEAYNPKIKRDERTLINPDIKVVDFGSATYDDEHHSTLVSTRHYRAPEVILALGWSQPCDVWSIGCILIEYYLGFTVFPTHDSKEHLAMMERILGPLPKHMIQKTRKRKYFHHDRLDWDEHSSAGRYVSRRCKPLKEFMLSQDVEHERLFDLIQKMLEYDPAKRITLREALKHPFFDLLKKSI

| Structure (SMILES) | inhibition [1] [%] | inhibition [2] [%] | inhibition [3] [%] | inhibition [4] [%] | inhibition [5] [%] | inhibition [6] [%] | inhibition [7] [%] | inhibition [8] [%] |
| --- | --- | --- | --- | --- | --- | --- | --- | --- |
| Cc1n[nH]c2ccc(-c3cncc(OC[C@@H](N)Cc4c[nH]c5ccccc45)c3)cc12 | 80 | 102 | -1 | 44 |  |  |  |  |
| O=C(NCCCNc1nc(Nc2cccc(NC(=O)N3CCCC3)c2)ncc1I)c1cccs1 | 79 | 25 | 13 | 92 | 22 | 14 | 30 | 26 |
| COc1ccccc1N1CCN(c2ncnc3[nH]nc(Br)c23)CC1 | 16 | 78 | 13 | 18 | 52 | 24 | 74 | 27 |
